# Test results reported in paper PMC3242808 (The Journal of neuroscience : the official journal of the …, 2011).
# “And” between values parts separate entries of the source, which are not always exact repeats. Equal entries are not always repeated.
# Tests used:
# CD1 mice [1] = test: AITC-induced spontaneous pain; format: in vivo, mouse; details: AITC 1 μg; for AITC-induced pain: 10 μg intraplantar; for AITC-induced nocifensive behaviors: 10 ng intraplantar
# TRPA1 [2] = target: TRPA1 (Mus musculus, UniProt Q8BLA8); test: Whole-cell patch clamp of AITC-induced TRPA1 currents in dissociated DRG neurons; format: cell-based; details: for Effect on TRPA1 currents: AITC (300 μM)-induced current; for IC50: read-out: TRPA1 IC50, TRPA1 current induced by AITC (300 μM), DRG neurons
# TRPA1 (Mus musculus, UniProt Q8BLA8), sequence (Q8BLA8 whole entry): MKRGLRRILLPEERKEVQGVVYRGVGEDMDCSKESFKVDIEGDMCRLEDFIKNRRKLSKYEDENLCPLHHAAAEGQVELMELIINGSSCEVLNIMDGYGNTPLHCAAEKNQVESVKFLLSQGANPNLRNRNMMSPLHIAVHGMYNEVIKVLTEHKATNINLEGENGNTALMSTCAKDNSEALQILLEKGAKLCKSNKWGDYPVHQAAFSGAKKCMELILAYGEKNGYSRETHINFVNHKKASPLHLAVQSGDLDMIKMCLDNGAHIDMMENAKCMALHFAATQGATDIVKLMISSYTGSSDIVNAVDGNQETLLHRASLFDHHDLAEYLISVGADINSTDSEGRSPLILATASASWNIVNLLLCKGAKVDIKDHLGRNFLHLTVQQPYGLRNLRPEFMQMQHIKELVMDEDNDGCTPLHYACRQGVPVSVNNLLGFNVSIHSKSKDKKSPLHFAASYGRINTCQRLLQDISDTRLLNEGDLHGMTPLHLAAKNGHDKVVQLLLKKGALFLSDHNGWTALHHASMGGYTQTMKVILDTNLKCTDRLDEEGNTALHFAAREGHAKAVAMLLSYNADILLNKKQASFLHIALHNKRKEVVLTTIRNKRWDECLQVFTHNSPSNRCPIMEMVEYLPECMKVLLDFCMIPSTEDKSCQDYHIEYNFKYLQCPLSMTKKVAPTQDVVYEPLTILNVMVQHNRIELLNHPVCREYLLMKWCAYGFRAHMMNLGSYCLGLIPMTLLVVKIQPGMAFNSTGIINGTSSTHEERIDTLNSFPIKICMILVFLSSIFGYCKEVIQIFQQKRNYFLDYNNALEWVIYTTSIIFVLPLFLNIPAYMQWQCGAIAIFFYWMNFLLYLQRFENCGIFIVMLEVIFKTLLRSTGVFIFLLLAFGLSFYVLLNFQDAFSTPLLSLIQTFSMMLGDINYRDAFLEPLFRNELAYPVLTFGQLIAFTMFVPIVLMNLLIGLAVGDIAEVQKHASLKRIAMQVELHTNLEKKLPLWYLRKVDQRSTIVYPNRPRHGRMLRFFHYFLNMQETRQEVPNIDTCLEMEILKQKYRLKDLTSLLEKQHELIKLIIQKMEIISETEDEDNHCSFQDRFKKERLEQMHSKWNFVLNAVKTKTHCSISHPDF
# CD1 mice [3] = test: Capsaicin-induced spontaneous pain; format: in vivo, mouse; details: capsaicin 1 μg; for Capsaicin-induced pain: 10 μg intraplantar; for Capsaicin-induced nocifensive behaviors: 10 ng intraplantar
# TRPV1 [4] = target: TRPV1 (Mus musculus, UniProt Q704Y3); format: cell-based; details: for IC50: read-out: TRPV1 IC50
# TRPV1 (Mus musculus, UniProt Q704Y3), sequence (Q704Y3 whole entry): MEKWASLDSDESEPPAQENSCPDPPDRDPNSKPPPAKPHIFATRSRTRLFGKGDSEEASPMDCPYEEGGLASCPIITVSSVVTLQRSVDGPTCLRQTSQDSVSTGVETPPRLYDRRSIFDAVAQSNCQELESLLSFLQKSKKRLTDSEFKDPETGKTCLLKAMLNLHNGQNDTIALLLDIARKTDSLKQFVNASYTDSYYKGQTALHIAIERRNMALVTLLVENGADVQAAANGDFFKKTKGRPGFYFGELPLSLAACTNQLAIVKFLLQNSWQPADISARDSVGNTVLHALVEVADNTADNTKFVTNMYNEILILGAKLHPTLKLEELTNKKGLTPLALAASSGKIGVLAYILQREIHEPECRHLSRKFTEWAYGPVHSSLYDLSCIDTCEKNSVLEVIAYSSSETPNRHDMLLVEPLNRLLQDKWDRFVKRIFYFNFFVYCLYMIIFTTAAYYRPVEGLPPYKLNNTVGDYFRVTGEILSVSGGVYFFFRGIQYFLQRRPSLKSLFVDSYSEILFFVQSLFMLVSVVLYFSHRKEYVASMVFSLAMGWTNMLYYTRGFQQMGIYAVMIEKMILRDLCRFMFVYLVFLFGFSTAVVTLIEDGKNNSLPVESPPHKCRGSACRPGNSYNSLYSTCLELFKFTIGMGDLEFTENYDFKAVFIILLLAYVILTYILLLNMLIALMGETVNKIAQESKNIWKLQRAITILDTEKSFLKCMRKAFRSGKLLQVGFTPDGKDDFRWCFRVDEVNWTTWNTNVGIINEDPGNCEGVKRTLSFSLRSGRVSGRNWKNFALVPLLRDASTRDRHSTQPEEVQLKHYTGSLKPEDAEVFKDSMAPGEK
# TRPA1 [5] = test: AITC-induced sEPSC frequency increase in lamina II neurons of spinal cord slices; format: cell-based, mouse; details: AITC 300 μM
# Outline: (§1)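 Transverse L4–L5 spinal cord slices (400–600 μm) from CD1 mice aged 4–6 weeks, perfused with Krebs solution gassed with 95% O2/5% CO2 at 37°C. Whole-cell sEPSCs recorded from lamina IIo neurons held at −70 mV with K-gluconate internal solution at pH 7.4. Signals filtered at 2 kHz and digitized at 5 kHz. Frequency ratio taken against pretreatment baseline, with AITC at […]; n = 5–9 neurons.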
# CD1 mice [6] = test: Formalin test; format: in vivo, mouse; details: 0.01 ng intrathecal
# [7] = test system: lamina II neurons of spinal cord slices; test: Patch clamp of basal sEPSCs in lamina II neurons of spinal cord slices; format: cell-based, mouse; details: RvD2 alone, 1 ng/ml
# Outline: as §1
# CD1 mice [8] = test: CFA-induced persistent inflammatory pain; format: in vivo, mouse; details: 10 ng intrathecal, 3 days after CFA
# [9] = test system: C-fiber-evoked field potentials in the dorsal horn; test: Spinal cord LTP of C-fiber-evoked field potentials in anesthetized mice; format: in vivo, mouse; details: 10 ng intrathecal, 2 h after LTP induction
# Outline: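 Mice under urethane (1.5 g/kg i.p.), laminectomy at T13–L1. Bipolar sciatic nerve stimulation; C-fiber field potentials recorded in ipsilateral L4–L5 dorsal horn at 100–300 μm depth. Test pulses (2× threshold, 0.5 ms) every 5 min for >40 min, then tetanus (5× threshold, 100 Hz, 1 s, four trains, 10 s apart). Test compound 10 ng i.t. via PE5 catheter 2 h post-induction; n = 5; two-way ANOVA.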
# TRPV1 [10] = format: cell-based, mouse; details: capsaicin 1 μM
# [11] = test system: lamina II neurons of spinal cord slices; test: sEPSCs in spinal cord slices from CFA-inflamed mice; format: cell-based, mouse; details: 1 ng/ml; slices from CFA-inflamed mice (one day)
# Outline: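 CD1 mice received CFA intraplantar (20 μl, 1 mg/ml) and were sliced 1 d later. Slices were compared with ones from noninflamed mice. L4–L5 transverse slices (400–600 μm) were perfused with Krebs solution at 37°C. Whole-cell recording from lamina IIo neurons held at −70 mV. sEPSC frequency and amplitude measured with test compound at 1 ng/ml; n = 5 neurons.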
# CD1 mice [12] = test: Carrageenan-induced inflammatory pain; format: in vivo, mouse; details: 10 ng intraplantar
# CD1 mice [13] = test: Rota-Rod test of motor function; format: in vivo, mouse; details: 10 ng i.t., naive animals
# [14] = TRPV1 current induced by capsaicin (100 nM), DRG neurons
# [15] = GDPβS 2.5 mM, 8 min, RvD2 1 ng/ml
# [16] = PTX 0.5 μg/ml, 18 h, RvD2 1 ng/ml
smiles,measurement,setting,value
"CC/C=C\C/C=C\C/C=C\C/C=C\C/C=C\C/C=C\CCC(=O)O [DHA, docosahexaenoic acid, reference compound]",AITC-induced pain,CD1 mice [1],but not AITC-induced pain
same,Effect on TRPA1 currents,TRPA1 [2],without affecting
same,Capsaicin-induced pain,CD1 mice [3],inhibited
"CC/C=C\C/C=C\C/C=C\C/C=C\C/C=C\CCCC(=O)O [EPA, eicosapentaenoic acid, reference compound]",AITC-induced pain,CD1 mice [1],but not AITC-induced pain
same,Effect on TRPA1 currents,TRPA1 [2],without affecting
same,Capsaicin-induced pain,CD1 mice [3],inhibited
"CC/C=C\C[C@H](O)/C=C/C=C\C=C\C=C\[C@@H](O)[C@@H](O)C/C=C\CCC(=O)O [RvD1, Resolvin D1]",AITC-induced nocifensive behaviors,CD1 mice [1],selectively inhibited
same,Effect on TRPV1 currents,TRPV1 [4]; even at high concentrations,no effect
same,IC50,TRPV1 [4]; [14],> 26.6 nM
same,IC50,TRPA1 [2],9 nM and 8.5 nM
same,AITC-induced sEPSC frequency increase,TRPA1 [5]; 10 ng/ml,selectively inhibited
"CC/C=C\C[C@H](O)[C@H](O)/C=C/C=C/C=C\C=C\[C@@H](O)C/C=C\CCC(=O)O [RvD2, Resolvin D2]",AITC-induced nocifensive behaviors,CD1 mice [1],significantly reduced
same,Antinociceptive action in formalin test,CD1 mice [6],significant antinociceptive action
same,Inhibition of TRPV1 current under intracellular GDPβS,TRPV1 [4]; [15],completely blocked
same,Effect on TRPV1 current after pertussis toxin pretreatment,TRPV1 [4]; [16],could not alter
same,TRPV1 IC50 expressed,TRPV1 [4]; [14],0.04 ng/mL
same,IC50,TRPV1 [4]; [14],0.1 ± 0.01 nM
same,Basal sEPSC amplitude,[7],altered neither
same,Basal sEPSC frequency,[7],altered neither
same,Inhibition of TRPA1 current under intracellular GDPβS,TRPA1 [2]; [15],completely blocked
same,Effect on TRPA1 current after pertussis toxin pretreatment,TRPA1 [2]; [16],could not alter
same,IC50,TRPA1 [2],2 nM and 2.1 nM
same,CFA-induced heat hyperalgesia,CD1 mice [8],effectively reduced
same,Duration of reduction of CFA-induced heat hyperalgesia and mechanical allodynia,CD1 mice [8],> 3 h
same,CFA-induced mechanical allodynia,CD1 mice [8]; data not shown,effectively reduced
same,LTP of C-fiber-evoked field potentials,[9],completely reversed
same,Capsaicin-induced increase in sEPSC frequency,TRPV1 [10]; 0.1 and 1 ng/ml,does-dependently blocked
same,CFA-induced increase in sEPSC amplitude,[11],abolished
same,CFA-induced increase in sEPSC frequency,[11],abolished
same,Capsaicin-induced nocifensive behaviors,CD1 mice [3],significantly reduced
same,CRG-induced heat hyperalgesia,CD1 mice [12],largely prevented
same,CRG-induced mechanical allodynia,CD1 mice [12],largely prevented
same,CRG-induced paw edema,CD1 mice [12]; data not shown,reduced
same,Motor function in the Rota-rod test,CD1 mice [13],Neither did this treatment affect
same,AITC-induced increase in sEPSC frequency,TRPA1 [5]; 0.1 and 1 ng/ml,does-dependently blocked
"CC[C@@H](O)/C=C/C=C\C[C@@H](O)/C=C/C=C/C=C\[C@@H](O)CCCC(=O)O [RvE1, Resolvin E1]",Effect on TRPA1 currents,TRPA1 [2],did not inhibit
same,Capsaicin-induced sEPSC frequency increase,TRPV1 [10]; 1 ng/ml,selectively inhibited
same,Capsaicin-induced nocifensive behaviors,CD1 mice [3],selectively inhibited
